Most compounds without a hit are left out; they make up all but 2.1% or so of the library.
DENV2 CPE rescue: inhibitors of DENV2 cytopathic effect. 1.7% of 350,000 active. AID 651640. DENV2-infected cells, cytopathic effect rescue, plate reader. CPE inhibition, % at 9.99 µM; in the data active means CPE inhibition above about 20%, passing the limit was not always enough; inconclusive means no clear call, values can overlap the other calls; tested in BHK-21 cells;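 further: 0% = median of neutral control wells and 100% = median of positive control wells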
Cneo AK release: causes C. neoformans cell lysis | adenylate kinase release luminescence, 4 h; normalised: neutral wells 0, clomiphene wells 100 | lysis activity, % at 15 µM | 0.2% of 360,000 active | AID 651654;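 active means mean lysis activity across replicates of at least 80%, whatever share of replicates individually reach that level; inactive means mean lysis activity below 80%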
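Material – Cryptococcus neoformans yeast cells · Quantity – 5 × 10^6 yeast cells/mL · Buffer or medium – YPD medium · Compound – single dose · Timing – 4 h static compound exposure, 37 °C, read 1 h post-reagent · Signal – adenylate kinase release luminescence · Read-out basis – lysis from increased AK signal · Benchmarks – Clomiphene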
Xi reactivation: X-chromosome reactivation activator; activation, % at 7.58 µM; XiGFP mouse fibroblasts, % GFP-positive cells imaging, 3 d; cells co-treated with 5-aza-dC sensitizer; scaled so ellipticine positive control = 100%; 0.055% of 360,000 active; AID 743238;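 active means mean normalized replicate activation at least 10% and every replicate at or above 10%; inconclusive means only one of the two criteria met; inactive means mean below 10% and not all replicates reach 10%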;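 further: 0% = median of on-plate neutral control wells and 100% = ellipticine 6 µM median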
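System: 68-5-11 XiGFP fibroblast line; Timing: 3 days compound exposure; Compound dosing: one concentration, pinned; Benchmarks: positive control ellipticine, 6 µM final; Buffer or medium: DMEM containing 5-aza-dC.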
Statin myotox sup: suppressors of simvastatin-induced myotoxicity in C2C12 myotubes | rescue of ATP level, % at 7.49 µM | 0.78% of 330,000 active | ATP luminescence, 48 h; scaled: DMSO 0, geranylgeraniol control 100;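 active means mean ATP rescue above about 67%, or every replicate alone reaching that limit, limit read from the data, passing the limit was not always enough; inconclusive means no clear call, values can overlap the other calls; inactive means mean under the limit and some replicate under it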;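 further: myotubes were challenged with 10 µM simvastatin during compound exposure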
The depositor's hits bear a star; ? = inconclusive; . = not tested or not shown; ! = repeats disagree.

SMILES	DENV2 CPE rescue	Cneo AK release	Xi reactivation	Statin myotox sup
C[C@H]1CN([C@@H](C)CO)C(=O)Cc2cc(NC(=O)Nc3cccc4ccccc34)ccc2O[C@@H]1CN(C)Cc1ccc2c(c1)OCO2	-7.4	0.6	-0.1	33.3
N#C[C@H]1[C@@H](c2ccccc2-c2cccc(F)c2)[C@H](CO)N1C(=O)C1CCCC1	-6.3	.	0.0	.
C[C@@H]1CN([C@H](C)CO)C(=O)c2cccc(NC(=O)Nc3ccccc3)c2O[C@H]1CN(C)CC1CCCCC1	11.9	-6.3	0.2	14.3
CC1=CC(C)(C)N=C(NC#N)N1	.	4.7	.	103.8*
O=C(NCC1CC1)[C@H]1[C@H](CO)[C@H]2Cn3c(cccc3=O)[C@@H]1N2CCc1ccccc1	0.9	2.2	0.0	6.0
C[C@H]1CN([C@@H](C)CO)C(=O)Cc2cc(N(C)C)ccc2O[C@@H]1CN(C)Cc1ccncc1	-4.5	6.4	-1.1	-4.7
N#C[C@H]1[C@@H](c2ccc(-c3ccccc3F)cc2)[C@H](CO)N1C(=O)C1CC1	-1.9	-0.5	0.0	-52.1
COc1ccc(C(C)(NC(C)=O)c2nc(-c3cccc(F)c3)cs2)cc1 (stereo unspecified)	28.6*	-1.1	0.0	1.1
C[C@@H]1CN([C@@H](C)CO)C(=O)c2cc(NS(=O)(=O)c3cn(C)cn3)ccc2O[C@@H](C)CCCCO[C@H]1CN(C)Cc1ccncc1	69.9*	-1.1	0.1	.
O=C(C[C@H]1CC[C@H]2NC[C@H](O)COC[C@@H]2O1)Nc1ccccc1	13.5	-2.3	0.2	-4.7
O=C(NCc1nc2ccccc2[nH]1)C1=C[C@@H](C2CCCCC2)C[C@@H](OCc2ccc(CO)cc2)O1	-11.5	-2.9	0.3	-20.1
O=C(C1CCCC1)N1C[C@H]2[C@@H](c3ccccc31)[C@H](CO)N2C(=O)c1ccccc1	-10.2	-4.4	0.0	-6.7
COc1ccccc1-c1noc(-c2ccncc2)n1	.	1.3	.	112.0*
COc1ccc(S(=O)(=O)NCC(=O)NCc2cc(=O)n(C)c(=O)n2C)cc1	56.7*	-18.5	0.0	12.7
Cc1cccc(-c2ccc([C@@H]3[C@@H](CO)N4C(=O)CN(C(=O)c5cccnc5)C[C@H]34)cc2)c1	20.8*	.	0.1	.
COCC(=O)N1C[C@H](C)[C@@H](OC)CN(C)C(=O)c2ccc(NC(=O)Nc3ccccc3)cc2OC[C@H]1C	-3.8	-12.3	0.3	6.1
COc1ccc(S(=O)(=O)Nc2ccc3c(c2)C(=O)N([C@H](C)CO)C[C@@H](C)[C@@H](CN(C)Cc2ccc(C(=O)O)cc2)O3)cc1	11.4	-1.2	0.0	.
COc1ccc2c3c([nH]c2c1)[C@@H](CO)N(C(=O)Nc1ccc(F)cc1)CC31CCN(C(=O)Nc2ccc3c(c2)OCO3)CC1	6.5	.	0.2	.
COc1cccc(C2C(C#N)=C(N)Oc3cc(C)n(Cc4ccco4)c(=O)c32)c1 (stereo unspecified)	.	6.9	.	142.3*
COc1ccc(NC(=O)N(C)C[C@H]2OCCCC[C@H](C)Oc3ccc(NC(=O)CCCN(C)C)cc3C(=O)N([C@@H](C)CO)C[C@H]2C)cc1	-3.8	-0.5	0.0	.
C[C@@H]1CN([C@@H](C)CO)C(=O)c2cc(NS(=O)(=O)c3cn(C)cn3)ccc2O[C@@H](C)CCCCO[C@@H]1CN(C)Cc1ccc(C(F)(F)F)cc1	.	96.2*	-1.1	.
Cc1cccc2c(-c3ccccc3)cc(=O)[nH]c12	.	2.2	.	83.8*
C[C@@H]1CN([C@H](C)CO)C(=O)Cc2cc(NC(=O)Nc3ccccc3)ccc2O[C@@H]1CN(C)S(C)(=O)=O	0.1	-3.4	0.0	-5.2
COc1ccc(C(=O)Nc2ccccc2C(=O)NC(Cc2ccc(O)cc2)C(=O)NNC(=O)c2ccccc2Cl)cc1 (stereo unspecified)	.	-6.0	.	111.8*
O=C(Cc1ccncc1)NCC[C@@H]1CC[C@H](NC(=O)C2CCC2)[C@@H](CO)O1	0.7	-5.2	-0.4	-0.1
SMILES	DENV2 CPE rescue	Cneo AK release	Xi reactivation	Statin myotox sup
Cc1ccc(/C=N/c2sc3c(c2C#N)CCC3)s1	.	-1.7	.	119.7*
C[C@H]1CN([C@@H](C)CO)C(=O)Cc2cc(NS(=O)(=O)c3ccccc3)ccc2O[C@@H]1CN(C)CC1CC1	0.5	-1.0	-1.1	7.6
COc1ccc2c3c([nH]c2c1)[C@@H](CO)N(C(=O)CN1CCOCC1)CC31CN(Cc2ccccc2)C1	39.7*	.	0.0	.
O=C(Cc1ccccc1)N[C@H]1CC[C@@H](CC(=O)N2CCOCC2)O[C@H]1CO	?	-19.6	0.0	-4.8
COCC(=O)Nc1ccc2c(c1)C(=O)N(C)C[C@@H](OC)[C@@H](C)CN(C(=O)Cc1cccnc1)[C@@H](C)CO2	-0.9	-4.0	0.2	19.1
CO/N=C/C(C#N)=C/c1cc(C(=O)c2ccccc2)cn1C	46.3*	.	0.1	.
COc1ccc(NC(=O)N[C@H]2CC[C@H](CCNC(=O)c3ccccc3F)O[C@H]2CO)cc1	1.1	2.2	0.1	3.0
C[C@@H]1CCCCO[C@@H](CN(C)C(=O)Nc2cccc3ccccc23)[C@@H](C)CN([C@@H](C)CO)C(=O)c2cc(NS(=O)(=O)c3ccc(Cl)cc3)ccc2O1	-4.2	1.8	0.0	-13.0
COc1ccc(N(CN2C(=O)c3ccccc3C2=O)C(=O)COc2ccc(Cl)cc2Cl)cc1	?	0.6	0.0	1.5
Cc1ccc(N/C(N)=N/c2nc(CSc3nnc(N)s3)cc(=O)[nH]2)cc1	-1.6	0.5	-0.1	-14.6
CCN1/C(=C/c2ccc3cc(C)ccc3[n+]2CC)Sc2ccccc21	.	.	448.2*	.
CCCCn1cnc2c(SCCc3ccccc3)nc(N)nc21	1.1	-3.4	-0.1	98.6*
O=C(C[C@H]1CC[C@H]2[C@@H](COC[C@H](O)CN2S(=O)(=O)c2ccccc2)O1)NCc1ccc(-c2ccccc2)cc1	1.6	-0.6	0.0	5.8
CN1[C@@H]2c3ccc(/C=C/c4ccccc4)c(=O)n3C[C@H]1[C@H](CO)[C@H]2C(=O)NC1Cc2ccccc2C1	1.4	1.2	0.1	24.6
O=C1NC[C@@H](CCCCN2CCN(CCc3ccc(O)cc3)C(=O)C2=O)N(Cc2ccccc2)C1=O	87.3*	.	-0.1	.
Cc1cc(C)c2nc(SC(C)C(=O)NCC(=O)Nc3ccc(F)c(F)c3F)cc(C)c2c1 (stereo unspecified)	27.8*	.	0.1	.
COc1ccc(CN2CCN(C(=O)c3cccs3)CC2)cc1Br	.	-2.5	.	156.8*
Cc1cccc(NC(=O)COc2ccc3oc4c(c3c2)CCCC4)n1	.	2.2	.	134.3*
CO[C@H]1CN(C)C(=O)c2cc(NC(=O)Nc3ccccc3F)ccc2OC[C@H](C)N(C(C)=O)C[C@H]1C	21.4*	0.1	0.5	0.3

Assay outcomes as filed in PubChem BioAssay.
